Assay results as given in ChEMBL document CHEMBL4699581, “Design, synthesis, and biological evaluation of N-arylpiperazine derivatives as interferon inducers” (Bioorg Med Chem Lett, 2020).
Calls of active or inactive are those of the source. No cut-off for these calls is given here.

Experiments:
Assay type in all cases: cell-based
[1] = test system: THP-1; assay: Induction of type-1 IFN signalling in human THP-1 cells assessed as increase in type-1 interferon-induced ISG54-ISRE promoter activity by measuring increase in transcriptional activity of luciferase reporter gene at 40 uM by secreted luciferase reporter gene assay relative to control; conditions: filed as activator
Outline: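 THP-1 monocytes carry an ISRE reporter (ISG54 minimal promoter with five ISRE elements) that drives a secreted luciferase. Each compound was tested at 40 μM. Luminescence was read and expressed as relative units normalized to a DMSO control, as mean ± standard deviation.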

[2] = Cytotoxicity against human THP-1 cells assessed as cell viability at 40 uM relative to control; conditions: read-out: Activity
Outline: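 THP-1 viability was measured in parallel with the ISRE reporter readout after treatment with 40 μM of each compound. Results are given as mean ± standard deviation.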

[3] = test system: THP-1; assay: Induction of type-1 IFN signalling in human THP-1 cells assessed as increase in IFNbeta secretion at 20 uM by ELISA; conditions: filed as activator
Outline: (§1)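 IFNβ and IP-10 released extracellularly from treated THP-1 cells were quantified by ELISA.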

[4] = test system: THP-1; assay: Induction of type-1 IFN signalling in human THP-1 cells assessed as increase in IP-10 secretion at 20 uM by ELISA; conditions: filed as activator; outline: as §1
[5] = Induction of type-1 IFN signalling in human THP-1 cells assessed as increase in type-1 IFN-induced ISG54-ISRE promoter activity by measuring increase in transcriptional activity of luciferase reporter gene by secreted luciferase reporter gene assay
Outline: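 The THP-1 secreted-luciferase ISRE reporter (ISG54 minimal promoter plus five ISREs) was tested across a dose range. Luminescence was read as fold change over control. EC50 was calculated and Emax was interpolated from the dose-response curve.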

[6] = test system: THP-1; assay: Induction of type-1 IFN signalling in human THP-1 cells assessed as increase in IFN-stimulated OAS1 mRNA expression at 50 uM by qPCR analysis; conditions: filed as activator
[7] = test system: THP-1; assay: Induction of type-1 IFN signalling in human THP-1 cells assessed as increase in IFN-stimulated IFIT3 mRNA expression at 50 uM by qPCR analysis; conditions: filed as activator
[8] = test system: THP-1; assay: Induction of type-1 IFN signalling in human THP-1 cells assessed as increase in IFN-stimulated CXCL10 mRNA expression at 50 uM by qPCR analysis; conditions: filed as activator
[9] = test system: THP-1; assay: Induction of type-1 IFN signalling in human THP-1 cells assessed as increase in IFN-stimulated IFNbeta mRNA expression at 50 uM by qPCR analysis; conditions: filed as activator
[10] = test system: THP-1; assay: Cytotoxicity against human THP-1 cells assessed as cell viability at 2.5 to 40 uM; conditions: thp-1, 40 µM, dose 2.5-40 µM
Outline: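 THP-1 viability was tested across a range of treatment concentrations up to 40 µM, alongside the ISRE reporter dose-response.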

[11] = test system: THP-1; assay: Induction of type-1 IFN signalling in human THP-1 cells assessed as increase in IFN-stimulated IRF7 mRNA expression at 50 uM by qPCR analysis; conditions: filed as activator

Row | SMILES | Activity [1] [RU] | viability at 40 µM [2] [%] | also measured
1 | O=C(Nc1ccc(C(F)(F)F)cc1)N1CCN(c2cccc(Cl)c2Cl)CC1 | 3.9 | 61 | 
2 | COc1ccc(NC(=O)N2CCN(c3cccc(Cl)c3Cl)CC2)cc1 | 3.3 | 98 | 
3 | O=C(CCc1ccccc1C(F)(F)F)N1CCN(c2cccc(Cl)c2Cl)CC1 | 2.5 | 96 | 
4 | O=C(Nc1ccc([N+](=O)[O-])cc1)N1CCN(c2cccc(Cl)c2Cl)CC1 | 1 | 90 | 
5 | CCCCCCCCCCCCC(=O)N1CCN(c2cccc(Cl)c2Cl)CC1 | 1.3 | 89 | 
6 | O=C(c1cccc(C(F)(F)F)c1)N1CCN(c2cccc(Cl)c2Cl)CC1 | 2.8 | 105 | 
7 | O=C(Nc1cccc(C(F)(F)F)c1)N1CCN(c2cccc(Cl)c2Cl)CC1 | 3.3 | 76 | 
8 | COc1cc(CC(=O)N2CCN(c3cccc(Cl)c3Cl)CC2)cc(OC)c1OC | 5.2 | 98 | Activity [3]: Active; Activity [4]: Active; EC50 [5]: 13.1 µM; Activity [6]: Active; Activity [7]: Active; Activity [8]: Active; Activity [9]: Active; Activity [10]: Non-Toxic; Activity [11]: Active
9 | O=C(c1ccc(Cl)cc1Cl)N1CCN(c2cccc(Cl)c2Cl)CC1 | 2.3 | 86 | 
10 | O=C(Nc1cccc(OC(F)(F)F)c1)N1CCN(c2cccc(Cl)c2Cl)CC1 | 3 | 70 | 
11 | S=C(Nc1ccc(Br)cc1)N1CCN(c2cccc(Cl)c2Cl)CC1 | 0.4 | 46 | 
12 | O=C(Nc1ccc(OC(F)(F)F)cc1)N1CCN(c2cccc(Cl)c2Cl)CC1 | 4.2 | 96 | 
13 | O=C(c1ccc(C(F)(F)F)cc1)N1CCN(c2cccc(Cl)c2Cl)CC1 | 1.8 | 90 | 
14 | O=C(Nc1ccc(F)cc1)N1CCN(c2cccc(Cl)c2Cl)CC1 | 2.1 | 95 | 
15 | COc1ccc(C(=O)N2CCN(c3cccc(Cl)c3Cl)CC2)cc1 | 3.7 | 81 | 
16 | O=[N+]([O-])c1ccc(NC(=S)N2CCN(c3cccc(Cl)c3Cl)CC2)cc1 | 1.1 | 97 | 
17 | COc1cccc(NC(=O)N2CCN(c3cccc(Cl)c3Cl)CC2)c1 | 2.7 | 87 | 
18 | Cc1cc([N+](=O)[O-])ccc1C(=O)N1CCN(c2cccc(Cl)c2Cl)CC1 | 1.4 | 84 | 
19 | O=C(Cc1cc(F)c(F)cc1F)N1CCN(c2cccc(Cl)c2Cl)CC1 | 2.8 | 101 | 
20 | COc1cc(OC)cc(C(=O)N2CCN(c3cccc(Cl)c3Cl)CC2)c1 | 1.9 | 83 | 
21 | CC(C)NC(=S)N1CCN(c2cccc(Cl)c2Cl)CC1 | 1.2 | 84 | 
22 | O=C(c1cnccn1)N1CCN(c2cccc(Cl)c2Cl)CC1 | 2.5 | 89 | 
23 | Fc1ccc(NC(=S)N2CCN(c3cccc(Cl)c3Cl)CC2)cc1 | 1.3 | 81 | 
24 | S=C(Nc1cccc(Br)c1)N1CCN(c2cccc(Cl)c2Cl)CC1 | 1.5 | 85 | 
25 | S=C(Nc1ccc(Cl)cc1)N1CCN(c2cccc(Cl)c2Cl)CC1 | 1.2 | 99 | 
